Assay results as given in ChEMBL document CHEMBL3351606, “Targeting (cellular) lysosomal acid ceramidase by B13: design, synthesis and evaluation of novel DMG-B13 ester prodrugs” (Bioorg Med Chem, 2014).
Converted amounts (≈) assume the structure as drawn. The source made the active and inactive calls. The calls are words filed in the database; no cut-off is given here.

What was measured:
[1] = test system: Alkaline ceramidase 2 (Homo sapiens); assay: Inhibition of AlkCDase in human HeLa cells expressing […] assessed as increase in Sph level at 10 uM after 1 hr by LC-MS/MS analysis
[2] = test system: MCF7; assay: Induction in Cer level in human MCF7 cells at 10 uM after 1 hr by LC-MS/MS analysis; format: functional
Procedure, shortened: (§1)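 MCF7 cells treated 1 h with compound or ethanol vehicle; pellets spiked with internal standards, lipids extracted and Sph and total Cer quantified by LC–MS/MS in MRM mode, expressed as pmol per nmol lipid phosphate and as % of control; duplicates.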

[3] = molecular target: T1, Sphingomyelin phosphodiesterase (Homo sapiens) (UniProt P17405); assay: Inhibition of lysosomal ASMase activity in human MCF7 cells assessed as [methyl-14C]choline release at 1 uM after 1 hr; format: cell-based
T1 sequence (whole entry): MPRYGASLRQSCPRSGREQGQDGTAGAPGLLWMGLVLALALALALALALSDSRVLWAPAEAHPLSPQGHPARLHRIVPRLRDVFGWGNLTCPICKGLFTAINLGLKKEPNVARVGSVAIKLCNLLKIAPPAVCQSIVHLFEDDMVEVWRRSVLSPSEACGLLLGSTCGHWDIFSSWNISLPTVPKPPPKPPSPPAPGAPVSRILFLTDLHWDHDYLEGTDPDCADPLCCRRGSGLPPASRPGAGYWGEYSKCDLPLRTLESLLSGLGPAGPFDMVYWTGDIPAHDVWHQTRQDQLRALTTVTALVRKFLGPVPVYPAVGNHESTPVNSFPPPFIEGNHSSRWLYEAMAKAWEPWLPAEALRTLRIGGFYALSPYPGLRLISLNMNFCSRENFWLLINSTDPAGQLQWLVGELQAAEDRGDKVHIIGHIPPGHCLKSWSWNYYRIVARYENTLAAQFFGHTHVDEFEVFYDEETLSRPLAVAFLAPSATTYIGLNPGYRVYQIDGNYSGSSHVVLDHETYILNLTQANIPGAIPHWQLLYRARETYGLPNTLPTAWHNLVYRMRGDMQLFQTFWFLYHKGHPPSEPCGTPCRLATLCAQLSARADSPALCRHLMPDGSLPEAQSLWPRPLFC
Procedure, shortened: (§2)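 MCF7 cells treated 1 h with compound or vehicle, lysed in 0.2% Triton X-100/50 mm Tris-HCl pH 7.4 with EDTA and protease/phosphatase inhibitors; clarified lysate incubated with 100 µM porcine brain SM plus choline-[methyl-14C] SM in Triton micelles, 250 mM sodium acetate pH 5.0, 1.0 mM EDTA, 30 min at 37 °C; aqueous-phase 14C counted after Folch extraction; triplicates, % control.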

[4] = Solubility in water at 25 degC; format: physicochemical
[5] = test system: MCF7; assay: Reduction in Sph level in human MCF7 cells at 10 uM after 1 hr by LC-MS/MS analysis; format: ADME, cell-based; details: MCF7, 1 h
Procedure, shortened: as §1

[6] = test system: MCF7; assay: Reduction in alpha-ACDase level in human MCF7 cells at 10 uM by scintillation counting analysis; format: functional, cell-based; details: in the assay text read “Western blot analysis” for “scintillation counting analysis”, TDE = time-dependent effect
Procedure, shortened: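 MCF7 cells treated 1 and 5 h with compound or vehicle; lysates (35 µg protein) run on SDS gels, blotted, probed with mouse monoclonal anti-ACDase and HRP secondary; bands of the cleaved alpha-ACDase chain quantified by densitometry, normalized to actin, % control.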

[7] = test system: MCF7; assay: Reduction in alpha-ACDase level in human MCF7 cells at 1 uM by Western blot analysis
[8] = molecular target: T2, Acid ceramidase (Homo sapiens) (UniProt Q13510); assay: Inhibition of ACDase in human MCF7 cells at 10 uM after 1 hr by cellular/scintillation counting analysis; format: cell-based
T2 sequence (whole entry): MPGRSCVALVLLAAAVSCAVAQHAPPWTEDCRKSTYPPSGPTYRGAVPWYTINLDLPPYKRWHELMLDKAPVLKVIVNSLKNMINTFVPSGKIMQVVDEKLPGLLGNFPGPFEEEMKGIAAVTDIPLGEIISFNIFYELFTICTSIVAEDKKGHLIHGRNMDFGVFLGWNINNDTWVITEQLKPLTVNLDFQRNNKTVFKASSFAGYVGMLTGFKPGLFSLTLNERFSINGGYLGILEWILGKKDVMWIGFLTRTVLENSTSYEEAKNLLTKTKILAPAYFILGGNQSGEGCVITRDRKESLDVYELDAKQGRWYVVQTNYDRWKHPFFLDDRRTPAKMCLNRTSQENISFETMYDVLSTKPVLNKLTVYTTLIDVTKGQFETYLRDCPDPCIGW
Procedure, shortened: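 MCF7 cells treated 1 h with compound or vehicle, washed in cold PBS and scraped; lysate ACDase activity then measured at pH 4.5 with [9,10-3H] D-e-C16-Cer, 1 h at 37 °C, released [3H]palmitic acid counted; pmol/mg protein/h, % control; quadruplicates.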

[9] = molecular target: T1, Sphingomyelin phosphodiesterase (Homo sapiens); assay: Inhibition of lysosomal ASMase activity in human MCF7 cells assessed as [methyl-14C]choline release at 10 uM after 1 hr; format: cell-based
Procedure, shortened: as §2

[10] = test system: MCF7; assay: Reduction in Sph level in human MCF7 cells at 1 uM after 5 hrs by LC-MS/MS analysis; format: ADME, cell-based; details: MCF7, 5 h
[11] = test system: MCF7; assay: Drug uptake in human MCF7 cells assessed as drug level at 10 uM after 24 hrs by LC-MS/MS analysis; format: ADME, cell-based; details: mcf7, 24 h
Procedure, shortened: (§3)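 MCF7 cells (RPMI 1640, 10% FBS) treated with test compound or vehicle (ethanol) over a time course up to 24 h; after washing with cold PBS and scraping, pellets spiked with internal standards, lipids extracted (ethyl acetate/isopropanol/water) and compounds quantified by LC–MS/MS in positive MRM mode against calibration curves, normalized to lipid phosphate; duplicates.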

[12] = test system: Alkaline ceramidase 2 (Homo sapiens); assay: Inhibition of AlkCDase in human HeLa cells expressing […] assessed as fold increase in Sph level at 10 uM after 1 hr by LC-MS/MS analysis
[13] = molecular target: Neutral ceramidase (Homo sapiens) (UniProt Q9NR71); assay: Inhibition of NCDase in human HeLa cells expressing ASAH2 assessed as increase in Sph level at 10 uM after 1 hr by LC-MS/MS analysis; format: cell-based
Procedure, shortened: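 HeLa cells stably carrying ACER2, ASAH2 or empty vector, grown to 60% confluence, given tetracycline 5 ng/mL overnight, then treated 1 h with compound (1 or 10 µM) or ethanol; sphingolipids extracted and Sph measured by LC–MS/MS per nmol lipid phosphate, also given as Sph ratio of ACER2 or ASAH2 cells to vector cells.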

[14] = molecular target: Neutral ceramidase (Homo sapiens) (UniProt Q9NR71); assay: Inhibition of NCDase in human MCF7 cells assessed as release of [3H] palmitic acid at 10 uM after 1 hr
[15] = Toxicity in rat; format: organism-based; details: in vivo
[16] = test system: MCF7; assay: Reduction in Sph level in human MCF7 cells at 1 uM after 1 hr by LC-MS/MS analysis; format: ADME, cell-based; details: MCF7, 1 h, read-out: INH
Procedure, shortened: as §1

[17] = test system: Alkaline ceramidase 2 (Homo sapiens); assay: Inhibition of AlkCDase in human HeLa cells expressing […] assessed as fold increase in Sph level at 1 uM after 1 hr by LC-MS/MS analysis
[18] = test system: MCF7; assay: Effect on lysosomal stability in human MCF7 cells assessed as recovery of Lysotracker Red uptake at 10 uM after 5 hrs by FACS analysis; format: functional, cell-based
Procedure, shortened: (§4)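 MCF7 cells seeded overnight, medium switched to 2% FBS with compound in ethanol or ethanol alone, 1 or 5 h at 37 °C, then Lysotracker Red DND-99 200 nM for 30 min at 37 °C. Cells trypsinized, washed and analysed by FACS (564–606 nm), at least 10,000 events per sample; lower fluorescence read as higher lysosomal pH; triplicates, % of control.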

[19] = molecular target: T2, Acid ceramidase (Homo sapiens); assay: Inhibition of ACDase in human MCF7 cell lysate using [9,10-3H] De-C16-Cer substrate at 50 uM after 1 hr by scintillation counting analysis; format: cell-free
Procedure, shortened: (§5)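 ACDase activity in MCF7 lysate (pH 4.5): [9,10-3H] D-e-C16-Cer and compound dried with 0.2% Triton X-100/0.4% cholate, then protein and 0.2 M acetate buffer with 0.5% Triton X-100 (pH 4.5) added; 1 h at 37 °C, stopped with Dole's solution; released [3H]palmitic acid scintillation-counted, pmol/mg protein/h, % control; duplicates.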

[20] = molecular target: T2, Acid ceramidase (Homo sapiens); assay: Inhibition of ACDase in human MCF7 cell lysate using [9,10-3H] De-C16-Cer substrate at 20 uM after 1 hr by scintillation counting analysis; format: cell-free
Procedure, shortened: as §5

[21] = test system: MCF7; assay: Drug formation in human MCF7 cells treated with LCL596 up to 2 to 5 hrs by LC-MS/MS analysis; format: ADME, cell-based
Procedure, shortened: as §3

[22] = test system: MCF7; assay: Effect on lysosomal stability in human MCF7 cells assessed as increase in Lysotracker Red uptake at 10 uM after 5 hrs by FACS analysis; format: ADME, cell-based; details: mcf7, 5 h
Procedure, shortened: as §4

[23] = test system: MCF7; assay: Drug formation in human MCF7 cells treated with LCL522 up to 2 to 5 hrs by LC-MS/MS analysis; format: ADME, cell-based
Procedure, shortened: as §3

[24] = test system: MCF7; assay: Reduction in Sph level in human MCF7 cells at 50 uM after 5 hrs by LC-MS/MS analysis; format: functional; details: MCF7, 5 h
[25] = test system: MCF7; assay: Reduction in Sph level in human MCF7 cells at 50 uM after 24 hrs by LC-MS/MS analysis; format: functional; details: MCF7, 24 h
[26] = molecular target: T2, Acid ceramidase (Homo sapiens); details: MCF7, 50 uM
[27] = test system: MCF7; assay: Induction in Cer level in human MCF7 cells at 50 uM after 1 hr by LC-MS/MS analysis; format: functional
[28] = molecular target: T2, Acid ceramidase (Homo sapiens); details: MCF7, 50 uM; remark: listed apart in the source
[29] = test system: Alkaline ceramidase 2 (Homo sapiens); assay: Inhibition of AlkCDase in microsomes of human HeLa cells using D-e-C18:1-Cer substrate up to 250 uM after 30 mins
[30] = molecular target: T3, Acid ceramidase (Homo sapiens, UniProt Q13510); assay: Inhibition of ACDase in human MCF7 cell lysate using [9,10-3H] De-C16-Cer substrate after 1 hr by scintillation counting analysis
T3 sequence (Q13510 whole entry): T2 sequence (whole entry)

[31] = test system: MCF7; assay: Reduction in Sph level in human MCF7 cells at 30 uM by LC-MS/MS analysis; format: functional, cell-based
[32] = test system: MCF7; assay: Induction in Cer level in human MCF7 cells at 50 uM after 24 hrs hr by LC-MS/MS analysis; format: functional
[33] = molecular target: T2, Acid ceramidase (Homo sapiens); details: MCF7, 50 uM; remark: listed apart in the source

Neutral ceramidase (Homo sapiens), sequence (Q9NR71 whole entry): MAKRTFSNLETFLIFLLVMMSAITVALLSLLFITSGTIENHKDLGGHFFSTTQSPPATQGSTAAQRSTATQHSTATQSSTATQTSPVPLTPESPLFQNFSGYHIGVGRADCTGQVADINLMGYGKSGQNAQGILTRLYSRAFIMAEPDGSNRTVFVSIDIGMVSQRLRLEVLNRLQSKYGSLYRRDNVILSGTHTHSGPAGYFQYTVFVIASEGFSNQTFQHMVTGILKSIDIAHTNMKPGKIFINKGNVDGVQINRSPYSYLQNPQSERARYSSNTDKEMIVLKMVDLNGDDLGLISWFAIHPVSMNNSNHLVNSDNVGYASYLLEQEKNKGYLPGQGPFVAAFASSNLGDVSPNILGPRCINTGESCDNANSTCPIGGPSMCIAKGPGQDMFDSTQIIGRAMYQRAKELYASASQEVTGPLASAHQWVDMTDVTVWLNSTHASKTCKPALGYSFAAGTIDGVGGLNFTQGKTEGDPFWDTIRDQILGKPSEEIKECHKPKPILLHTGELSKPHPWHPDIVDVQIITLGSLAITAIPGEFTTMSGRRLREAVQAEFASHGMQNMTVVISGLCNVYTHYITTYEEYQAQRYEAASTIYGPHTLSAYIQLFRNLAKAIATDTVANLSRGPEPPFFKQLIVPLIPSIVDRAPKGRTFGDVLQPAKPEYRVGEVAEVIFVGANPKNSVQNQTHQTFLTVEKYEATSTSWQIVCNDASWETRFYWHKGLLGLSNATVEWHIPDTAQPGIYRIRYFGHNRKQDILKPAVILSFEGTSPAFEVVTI

Compound	Activity [2]	solubility [4]	inhibition at 10 µM [5]	inhibition [8]	Drug uptake [11]	LD50 [15]	Activity [18]	inhibition [19]	inhibition [20]	Drug metabolism [23]	other results
CCCCCCCCCCCCCC(=O)N[C@H](COC(=O)CN(C)C)[C@H](OC(=O)CN(C)C)c1ccc([N+](=O)[O-])cc1.Cl	130%	430 mg/mL	97%	Active	27%	3900 mg/kg	Active	Active	Active		inhibition [1]: Active; inhibition [3]: 30%; inhibition [6]: tde; Activity [7]: inactive; inhibition [9]: 85%; inhibition at 1 µM [10]: 50%; fold change (FC) [12]: 5; inhibition [13]: inactive; inhibition [14]: inactive; inhibition at 1 µM [16]: 80%; fold change (FC) [17]: 2
CCCCCCCCCCCCCC(=O)N[C@H](CO)[C@H](OC(=O)CN(C)C)c1ccc([N+](=O)[O-])cc1.Cl	inactive		60%	Active	Active	3900 mg/kg		Active	Active		Drug metabolism [21]: metabolite_detected
CCCCCCCCCCCCCC(=O)N[C@H](COC(=O)CN(C)C)[C@H](O)c1ccc([N+](=O)[O-])cc1.Cl	inactive		60%	Active	Active	3900 mg/kg		Active	Active	metabolite_detected	Activity [22]: 180%
CCCCCCCCCCCCCC(=O)N[C@H](CO)[C@H](O)c1ccc([N+](=O)[O-])cc1		0.008 mg/mL (≈ 18.9 µM)		Active			inactive	95%		metabolite_detected	inhibition at 50 µM [24]: 70%; inhibition at 50 µM [25]: 40%; inhibition [26]: 40%; Activity [27]: 140%; inhibition [28]: 20%; inhibition [29]: inactive; IC50 [30]: 27.7 µM; inhibition [31]: Active; Activity [32]: 270%; inhibition [33]: 50%
